Assay results from ChEMBL document CHEMBL1147686, “Non-peptide calcitonin gene-related peptide receptor antagonists from a benzodiazepinone lead” (Bioorg Med Chem Lett, 2006).

Key:
[1] = biological target: T1, Calcitonin-gene-related peptide receptor, CALCRL/RAMP1 (Homo sapiens, UniProt O60894+Q16602); experiment: Displacement of [125I]CGRP from human cloned CLR/RAMP1 receptor expressed in E10 cells; assay type: cell-based
[2] = biological target: T1, Calcitonin-gene-related peptide receptor, CALCRL/RAMP1; experiment: Antagonist activity at human cloned CLR/RAMP1 receptor expressed in E10 cells measured as inhibition of CGRP-mediated cAMP production; assay type: functional, cell-based
Summary of the method: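 Whole E10 cells stably expressing cloned human CLR/RAMP1; antagonist tested against CGRP-stimulated cAMP production, IC50 from inhibition of the cAMP response.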

[3] = biological target: T1, Calcitonin-gene-related peptide receptor, CALCRL/RAMP1; experiment: Antagonist activity at human cloned CLR/RAMP1 receptor expressed in E10 cells measured as inhibition of CGRP-mediated cAMP production at 17 uM; assay type: functional, cell-based
[4] = biological target: T1, Calcitonin-gene-related peptide receptor, CALCRL/RAMP1; experiment: Displacement of [125I]CGRP from human cloned CLR/RAMP1 receptor expressed in SK-N-MC cells at 100 uM; assay type: cell-based
[5] = Clearance in iv dosed rat; assay type: ADME, organism-based; conditions: in vivo
Summary of the method: (§1)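 Rats received compound intravenously; plasma half-life and clearance derived from the iv profile.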

[6] = biological target: Calcitonin-gene-related peptide receptor; CALCRL/RAMP1 (Rattus norvegicus) (UniProt Q63118+Q9JJ74); experiment: Displacement of [125I]CGRP from rat CLR/RAMP1 receptor at 100 uM; assay type: protein-complex assay
[7] = Cmax in rat; assay type: ADME, organism-based; conditions: in vivo
[8] = Oral bioavailability in rat; assay type: ADME, organism-based; conditions: in vivo
[9] = Half life in iv dosed rat; assay type: ADME, organism-based; conditions: in vivo; summary of the method: as §1

T1 sequence (O60894 whole entry): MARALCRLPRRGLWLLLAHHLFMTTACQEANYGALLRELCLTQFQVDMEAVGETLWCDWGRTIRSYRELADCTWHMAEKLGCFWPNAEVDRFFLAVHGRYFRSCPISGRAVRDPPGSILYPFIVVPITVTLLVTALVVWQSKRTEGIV
T1 sequence (Q16602 whole entry): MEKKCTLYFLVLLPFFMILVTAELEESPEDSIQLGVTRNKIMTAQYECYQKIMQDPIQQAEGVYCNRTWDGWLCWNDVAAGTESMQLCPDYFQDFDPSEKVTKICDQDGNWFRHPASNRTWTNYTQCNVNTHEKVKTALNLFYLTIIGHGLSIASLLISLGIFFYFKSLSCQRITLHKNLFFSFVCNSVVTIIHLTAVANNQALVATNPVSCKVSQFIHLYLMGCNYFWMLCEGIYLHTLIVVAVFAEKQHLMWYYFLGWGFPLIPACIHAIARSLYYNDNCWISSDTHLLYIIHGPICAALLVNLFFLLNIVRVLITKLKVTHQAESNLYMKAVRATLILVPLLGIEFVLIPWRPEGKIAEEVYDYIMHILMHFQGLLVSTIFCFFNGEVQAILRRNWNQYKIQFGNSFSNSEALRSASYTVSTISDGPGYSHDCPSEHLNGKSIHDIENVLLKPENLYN

SMILES	Ki [1]	IC50 [2]	also measured
O=C(N[C@@H]1N=C(c2ccccc2)c2ccccc2N(CC(F)(F)F)C1=O)N1CCC(N2CCc3ccccc3NC2=O)CC1	0.061 µM	0.043 µM	
CC(C)N1C(=O)C(NC(=O)N2CCC(N3Cc4ccccc4NC3=O)CC2)N=C(c2ccccc2)c2ccccc21 (racemic)	1.06 µM	1.81 µM	
CN1C(=O)[C@H](NC(=O)N2CCC(N3Cc4ccccc4NC3=O)CC2)N=C(c2ccccc2)c2ccccc21	2.2 µM	3.64 µM	
O=C(N[C@H](Cc1cc(Br)c(O)c(Br)c1)C(=O)N1CCN(c2ccccc2)CC1)N1CCC(n2c(O)nc3ccccc32)CC1	0.083 µM	0.075 µM	
CN1C(=O)[C@H](NC(=O)Nc2ccc3c(c2)CCC2(C3)NC(=O)NC2=O)N=C(c2ccccc2)c2ccccc21 (some centres not stated)	4.25 µM		inhibition [3]: 57%
CC(C)N1C(=O)C(NC(=O)N2CCC(N3Cc4ccccc4N(C)C3=O)CC2)N=C(c2ccccc2)c2ccccc21 (racemic)			inhibition [4]: 33%
O=C(N[C@@H]1N=C(c2ccccc2)c2ccccc2N(CC(F)(F)F)C1=O)N1CCC(n2c(=O)[nH]c3ccccc32)CC1	2.37 µM	1.58 µM	
O=C(N[C@@H]1N=C(c2ccccc2)c2ccccc2N(CC(F)(F)F)C1=O)N1CCC(N2Cc3ccccc3NC2=O)CC1	0.044 µM	0.038 µM	clearance [5]: 20 mL/min/kg; inhibition [6]: 35%; Cmax [7]: 240 nM; bioavailability [8]: 10%; Kb [2]: 0.077 µM; Kb ([2]; read-out: pA2 (converted)): 0.0794 µM; half-life [9]: 1.7 h
CCN1C(=O)[C@H](NC(=O)N2CCC(N3Cc4ccccc4NC3=O)CC2)N=C(c2ccccc2)c2ccccc21	0.897 µM	0.99 µM	
CN1C(=O)C(NC(=O)N2CCC(n3c(=O)[nH]c4ccccc43)CC2)N=C(c2ccccc2)c2ccccc21 (racemic)	> 13 µM		
CN1C(=O)[C@@H](NC(=O)N2CCC(N3Cc4ccccc4NC3=O)CC2)N=C(c2ccccc2)c2ccccc21	8.4 µM	4.45 µM	
